Test results as given in ChEMBL document CHEMBL3751694, “1-Piperazinylphthalazines as potential VEGFR-2 inhibitors and anticancer agents: Synthesis and in vitro biological evaluation” (Eur J Med Chem, 2016).

Assays:
Assay type in all cases: functional
CCRF-CEM = experiment: Growth inhibition of human CCRF-CEM cells at 10 uM after 48 hrs by SRB method; conditions: read-out: GI
In short: (§1)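 NCI 56-line primary screen at a single 10^-5 M concentration. Cells grown in RPMI 1640 with 5% FBS and 2 mM L-glutamine, plated at 5000–40,000 cells/well, then preincubated for 24 h. Exposure was 48 h at 37 °C and 5% CO2. Adherent cells were fixed with cold TCA at 10% final, suspension cells at 16%. Staining used 0.4% SRB, read at 515 nm. Results are % growth inhibition relative to control.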

HT-29 = experiment: Growth inhibition of human HT-29 cells at 10 uM after 48 hrs by SRB method; conditions: HT-29, 48 h, read-out: GI; in short: as §1
[1] = Growth inhibition of human Caki1 cells at 10 uM after 48 hrs by SRB method; conditions: CAKI-1, 48 h, read-out: GI; in short: as §1
[2] = Growth inhibition of human COLO205 cells at 10 uM after 48 hrs by SRB method; conditions: COLO 205, 48 h, read-out: GI; in short: as §1
A498 = experiment: Growth inhibition of human A498 cells at 10 uM after 48 hrs by SRB method; conditions: A498, 48 h, read-out: GI; in short: as §1
[3] = Growth inhibition of human OVCAR8 cells at 10 uM after 48 hrs by SRB method; conditions: OVCAR-8, 48 h, read-out: GI; in short: as §1
NCI-H522 = experiment: Growth inhibition of human NCI-H522 cells at 10 uM after 48 hrs by SRB method; conditions: NCI-H522, 48 h, read-out: GI; in short: as §1
MDA-MB-468 = experiment: Growth inhibition of human MDA-MB-468 cells at 10 uM after 48 hrs by SRB method; conditions: MDA-MB-468, 48 h, read-out: GI; in short: as §1
[4] = Growth inhibition of human SF268 cells at 10 uM after 48 hrs by SRB method; conditions: SF-268, 48 h, read-out: GI; in short: as §1
T47D = experiment: Growth inhibition of human T47D cells at 10 uM after 48 hrs by SRB method; conditions: read-out: GI
In short: (§2)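 NCI 56-line screen, single-dose primary assay at 10^-5 M. Cells grown in RPMI 1640 with 5% FBS and 2 mM L-glutamine, plated at 5000–40,000 cells/well and held 24 h at 37 °C, 5% CO2 before drug addition. Compound was given from DMSO stock, exposure 48 h, then TCA fixation and SRB staining with absorbance at 515 nm. % growth is taken relative to time-zero and untreated controls.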

K562 = experiment: Growth inhibition of human K562 cells at 10 uM after 48 hrs by SRB method; conditions: K562, 48 h, read-out: GI; in short: as §1
[5] = Growth inhibition of human OVCAR3 cells at 10 uM after 48 hrs by SRB method; conditions: OVCAR-3, 48 h, read-out: GI; in short: as §1
MDA-MB-435 = experiment: Growth inhibition of human MDA-MB-435 cells at 10 uM after 48 hrs by SRB method; conditions: MDA-MB-435, 48 h, read-out: GI; in short: as §1
[6] = Growth inhibition of human HCT116 cells at 10 uM after 48 hrs by SRB method; conditions: HCT-116, 48 h, read-out: GI; in short: as §1
[7] = Growth inhibition of human UACC257 cells at 10 uM after 48 hrs by SRB method; conditions: UACC-257, 48 h, read-out: GI; in short: as §2
SN12C = experiment: Growth inhibition of human SN12C cells at 10 uM after 48 hrs by SRB method; conditions: read-out: GI; in short: as §1
[8] = Growth inhibition of human UO31 cells at 10 uM after 48 hrs by SRB method; conditions: UO-31, 48 h, read-out: GI; in short: as §2
SK-MEL-5 = experiment: Growth inhibition of human SK-MEL-5 cells at 10 uM after 48 hrs by SRB method; conditions: SK-MEL-5, 48 h, read-out: GI; in short: as §1
[9] = Growth inhibition of human HOP92 cells at 10 uM after 48 hrs by SRB method; conditions: HOP-92, 48 h, read-out: GI; in short: as §1
[10] = Growth inhibition of human OVCAR4 cells at 10 uM after 48 hrs by SRB method; conditions: OVCAR-4, 48 h, read-out: GI; in short: as §1
[11] = Growth inhibition of human UACC62 cells at 10 uM after 48 hrs by SRB method; conditions: UACC-62, 48 h, read-out: GI; in short: as §2
[12] = Growth inhibition of human PC3 cells at 10 uM after 48 hrs by SRB method; conditions: PC-3, 48 h, read-out: GI; in short: as §1
[13] = Growth inhibition of human TK10 cells at 10 uM after 48 hrs by SRB method; conditions: TK-10, 48 h, read-out: GI; in short: as §2
[14] = Growth inhibition of human SF295 cells at 10 uM after 48 hrs by SRB method; conditions: SF-295, 48 h, read-out: GI; in short: as §1
[15] = Growth inhibition of human […] cells at 10 uM after 48 hrs by SRB method; conditions: read-out: GI; in short: as §1
SR = experiment: Growth inhibition of human SR cells at 10 uM after 48 hrs by SRB method; conditions: read-out: GI; in short: as §1
SK-MEL-2 = experiment: Growth inhibition of human SK-MEL-2 cells at 10 uM after 48 hrs by SRB method; conditions: SK-MEL-2, 48 h, read-out: GI; in short: as §1
MCF7 = experiment: Growth inhibition of human MCF7 cells at 10 uM after 48 hrs by SRB method; conditions: MCF7, 48 h, read-out: GI; in short: as §1
A549 = experiment: Growth inhibition of human A549 cells at 10 uM after 48 hrs by SRB method; conditions: A549, 48 h, read-out: GI; in short: as §1
NCI-H226 = experiment: Growth inhibition of human NCI-H226 cells at 10 uM after 48 hrs by SRB method; conditions: NCI-H226, 48 h, read-out: GI; in short: as §1
[16] = Growth inhibition of human HL-60(TB) cells at 10 uM after 48 hrs by SRB method; conditions: HL-60, 48 h, read-out: GI
In short: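 NCI single-dose primary screen at 10^-5 M, 48 h exposure. Cells grown in RPMI 1640 with 5% FBS and 2 mM L-glutamine. Suspension cells fixed in situ with TCA (final 16%), stained with SRB, absorbance read at 515 nm. Percent growth inhibition calculated against time-zero and untreated control plates.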

[17] = Growth inhibition of human MOLT4 cells at 10 uM after 48 hrs by SRB method; conditions: MOLT-4, 48 h, read-out: GI; in short: as §1
NCI/ADR-RES = experiment: Growth inhibition of human NCI/ADR-RES cells at 10 uM after 48 hrs by SRB method; conditions: read-out: GI; in short: as §1
786-0 = experiment: Growth inhibition of human 786-0 cells at 10 uM after 48 hrs by SRB method; conditions: 786-0, 48 h, read-out: GI; in short: as §1

`O=C(CN1CCN(c2nnc(-c3ccccc3)c3ccccc23)CC1)Nc1nc(-c2ccc(Cl)cc2)cs1` showed an inhibition of growth at 10 µM (CCRF-CEM) of 38%, an inhibition of growth at 10 µM (HT-29) of 32% and an inhibition of growth at 10 µM [1] of 41%. For the same compound, the inhibition of growth at 10 µM [2] was 32%, the inhibition of growth at 10 µM (A498) was 52% and the inhibition of growth at 10 µM [3] was 37%. It also gave an inhibition of growth at 10 µM (NCI-H522) of 47%, an inhibition of growth at 10 µM (MDA-MB-468) of 66% and an inhibition of growth at 10 µM [4] of 32%. It also gave an inhibition of growth at 10 µM (T47D) of 65%, an inhibition of growth at 10 µM (K562) of 60% and an inhibition of growth at 10 µM [5] of 31%. For the same compound, the inhibition of growth at 10 µM (MDA-MB-435) was 31%, the inhibition of growth at 10 µM [6] was 38% and the inhibition of growth at 10 µM [7] was 45%. For the same compound, the inhibition of growth at 10 µM (SN12C) was 30%, the inhibition of growth at 10 µM [8] was 50% and the inhibition of growth at 10 µM (SK-MEL-5) was 56%. For the same compound, the inhibition of growth at 10 µM [9] was 31%, the inhibition of growth at 10 µM [10] was 30% and the inhibition of growth at 10 µM [11] was 36%. For the same compound, the inhibition of growth at 10 µM [12] was 56%, the inhibition of growth at 10 µM [13] was 41% and the inhibition of growth at 10 µM [14] was 38%. For the same compound, the inhibition of growth at 10 µM [15] was 58%, the inhibition of growth at 10 µM (SR) was 53% and the inhibition of growth at 10 µM (SK-MEL-2) was 31%. For the same compound, the inhibition of growth at 10 µM (MCF7) was 44%, the inhibition of growth at 10 µM (A549) was 45% and the inhibition of growth at 10 µM (NCI-H226) was 31%. It also gave an inhibition of growth at 10 µM [16] of 45%, an inhibition of growth at 10 µM [17] of 64% and an inhibition of growth at 10 µM (NCI/ADR-RES) of 39%. The inhibition of growth at 10 µM (786-0) was 30%.
